Molecules are shown by their SMILES. Values after ≈ are worked out from the molar mass of the structure shown.

A short description of data set [1]: kinetic solubility analysis. It is filed as physicochemical. The note with it: aqueous medium (not further specified). Summed up:
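Solubility determined by quantitative nitrogen detection. Three separate experiments; average intra-assay %CV 4.5%.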

Data set [2] has as its target hPK, M2 (pyruvate kinase, human M2 isoform, PKM2) (Homo sapiens, UniProt P14618). The experiment in a line: luminescent pyruvate kinase-luciferase coupled assay. It is filed as biochemical. Particulars: read-out: hPK, M2 AC50, three separate experiments.
Data set [3] deals with PKM2 (Homo sapiens, UniProt P14618). The data set is described as follows: steady-state kinetics of PEP and ADP in the PK-LDH coupled assay. It is filed as biochemical. Particulars: in the presence of activator (10 μM); PEP varied.
Data set [4] concerns firefly luciferase. The experiment in a line: firefly luciferase counter-assay. It is filed as biochemical.

PKM2, sequence (P14618 whole entry): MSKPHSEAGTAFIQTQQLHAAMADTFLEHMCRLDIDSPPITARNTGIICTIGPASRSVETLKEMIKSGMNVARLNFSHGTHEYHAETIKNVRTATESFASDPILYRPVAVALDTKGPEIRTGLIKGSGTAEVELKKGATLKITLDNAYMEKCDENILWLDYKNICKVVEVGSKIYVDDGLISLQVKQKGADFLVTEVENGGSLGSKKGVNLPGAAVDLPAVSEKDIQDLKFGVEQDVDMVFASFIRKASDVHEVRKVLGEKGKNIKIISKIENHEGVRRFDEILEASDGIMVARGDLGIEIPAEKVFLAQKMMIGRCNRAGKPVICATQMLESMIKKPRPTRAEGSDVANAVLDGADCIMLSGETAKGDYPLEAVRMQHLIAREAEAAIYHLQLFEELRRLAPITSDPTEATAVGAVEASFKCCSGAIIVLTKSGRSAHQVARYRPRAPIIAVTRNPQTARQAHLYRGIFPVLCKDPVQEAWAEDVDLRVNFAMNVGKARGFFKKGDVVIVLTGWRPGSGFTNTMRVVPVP
hPK, M2 (pyruvate kinase, human M2 isoform, PKM2), sequence (P14618 whole entry, canonical isoform): as the sequence (P14618 whole entry) above

For orientation: solubility means the dissolved amount per volume that the medium holds. The low end stands for little dissolved substance, the high end for much dissolved substance. In data set [1], `Nc1cccc(S(=O)(=O)N2CCN(S(=O)(=O)c3c(F)cccc3F)CC2)c1` [compound 56] came in with a solubility of 3 µg/mL (≈ 7.19 µM).

Usually AC50 stands for the midpoint of the concentration-response curve, whichever way the signal moves. With `O=S(=O)(N[C@H]1CC[C@H](NS(=O)(=O)c2c(F)cccc2F)CC1)c1ccc2c(c1)OCCO2` [compound 40], the AC50 in data set [2] was determined as 2110 nM.

Molecule `O=S(=O)(c1ccc2c(c1)OCCO2)N1CCN(S(=O)(=O)c2c(F)cccc2F)CC1` [compound 10] registered a solubility in data set [1] below 0.5 µg/mL.

Turning to `COc1ccc(S(=O)(=O)N2CCN(S(=O)(=O)c3ccc4c(c3)OCCO4)CC2)cc1` [compound 2], the Vmax in data set [3] is reported as 265 pmols/min. Moreover, the “activation of firefly luciferase” value in data set [4] is “did not activate”.

In data set [1], `O=S(=O)(c1ccc2c(c1)OCCO2)N1CCCN(S(=O)(=O)c2c(F)cccc2F)CC1` [compound 34] came in with a solubility of 2.7 µg/mL (≈ 5.69 µM).

For the molecule `COc1cc(F)c(S(=O)(=O)N2CCCN(S(=O)(=O)c3cccc(N)c3)CC2)c(F)c1` [compound 57], in data set [1], the solubility worked out at 15.1 µg/mL (≈ 32.7 µM).

The record behind these values is PMC2818804 (Journal of medicinal chemistry, 2010).
